Measured values as given in ChEMBL document CHEMBL4706770, “SD-91 as A Potent and Selective STAT3 Degrader Capable of Achieving Complete and Long-Lasting Tumor Regression” (ACS Med Chem Lett, 2021).
Activity calls are given as the source filed them. The rule behind the calls is not given here.

Columns and labels:
[1] = Drug metabolism buffer pH 4 assessed as conversion to (2-(((5S,8S,10aR)-8-(((S)-5-amino-1-(benzhydrylamino)-1,5-dioxopentan-2-yl)carbamoyl)-3-(8-(2-(2,6-dioxopiperidin-3-yl)-1-oxoisoindolin-4-yl)oct-7-ynoyl)-6-oxodecahydropyrrolo[1,2-a][1,5]diazocin-5-yl)carbamoyl)-1H-indole-5-carbonyl)phosphonic acid by measured after 96 hrs at 37 degC by LC/MS/MS analysis
[2] = Drug uptake in SCID mouse xenografted with human MOLM16 cells assessed as drug level in plasma at 50 mg/kg, iv measured after 1 hrs by LC-MS/MS; format: ADME, organism-based
Summary of the method: (§1)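 SCID mice bearing MOLM-16 xenografts given a single iv dose of 50 mg/kg. Concentrations of parent and hydrolysis product measured in plasma (ng/mL) and tumor tissue (ng/g) at 1, 6 and 24 h.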

[3] = target: T1, Protein cereblon/Signal transducer and activator of transcription 3 (Homo sapiens, UniProt P40763+Q96SW2); assay: Protac activity at CRBN/STAT3 in human MOLM-16 cells assessed as degradation of STAT3 incubated for 4 hrs by western blot analysis; format: cell-based; conditions: molm16
T1 sequence (P40763 whole entry): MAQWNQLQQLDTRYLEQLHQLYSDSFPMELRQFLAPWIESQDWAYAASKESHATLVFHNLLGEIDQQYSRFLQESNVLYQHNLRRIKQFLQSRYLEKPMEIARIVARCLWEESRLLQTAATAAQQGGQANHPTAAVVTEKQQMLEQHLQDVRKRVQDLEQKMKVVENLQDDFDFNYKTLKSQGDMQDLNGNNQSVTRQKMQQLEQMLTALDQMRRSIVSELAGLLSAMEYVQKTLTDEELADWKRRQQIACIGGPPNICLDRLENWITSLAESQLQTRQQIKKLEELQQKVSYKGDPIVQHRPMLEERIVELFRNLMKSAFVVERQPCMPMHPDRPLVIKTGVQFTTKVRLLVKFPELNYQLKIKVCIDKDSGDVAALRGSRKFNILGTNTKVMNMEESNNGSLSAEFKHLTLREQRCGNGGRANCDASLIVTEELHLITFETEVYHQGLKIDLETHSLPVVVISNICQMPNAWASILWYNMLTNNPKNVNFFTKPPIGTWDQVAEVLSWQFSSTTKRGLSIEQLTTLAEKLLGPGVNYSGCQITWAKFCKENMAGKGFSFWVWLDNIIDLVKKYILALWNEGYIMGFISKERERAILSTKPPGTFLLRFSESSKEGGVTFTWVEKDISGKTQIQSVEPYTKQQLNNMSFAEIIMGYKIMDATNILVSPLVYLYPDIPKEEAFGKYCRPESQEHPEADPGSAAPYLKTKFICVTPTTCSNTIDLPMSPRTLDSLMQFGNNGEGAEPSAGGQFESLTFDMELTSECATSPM
T1 sequence (Q96SW2 whole entry): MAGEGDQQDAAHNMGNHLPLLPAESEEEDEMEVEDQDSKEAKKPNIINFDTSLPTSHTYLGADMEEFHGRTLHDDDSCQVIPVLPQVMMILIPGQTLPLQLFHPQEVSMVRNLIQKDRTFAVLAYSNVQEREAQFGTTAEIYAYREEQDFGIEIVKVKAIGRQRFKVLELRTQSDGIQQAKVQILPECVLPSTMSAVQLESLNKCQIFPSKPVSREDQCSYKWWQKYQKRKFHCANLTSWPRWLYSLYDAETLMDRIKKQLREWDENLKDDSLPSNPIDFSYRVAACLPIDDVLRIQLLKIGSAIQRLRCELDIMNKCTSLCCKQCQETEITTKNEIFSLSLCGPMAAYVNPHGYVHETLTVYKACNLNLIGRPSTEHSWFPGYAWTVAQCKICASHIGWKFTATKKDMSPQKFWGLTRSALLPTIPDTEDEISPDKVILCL
Summary of the method: (§2)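 Cells treated 4 h with compounds across 25 nM to 100 μM; STAT proteins detected by Western blot with GAPDH as loading control; STAT3 DC50 estimated by densitometry of STAT3 relative to GAPDH. Applies to MOLM-16 for all STATs, and to SU-DHL-1 and SUP-M2 for STAT3.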

[4] = target: T1, Protein cereblon/Signal transducer and activator of transcription 3; assay: Protac activity at CRBN/STAT3 in human SUP-M2 cells assessed as degradation of STAT3 incubated for 4 hrs by western blot analysis; format: cell-based; summary of the method: as §2
[5] = (§3) Drug uptake in SCID mouse xenografted with human MOLM16 cells assessed as (2-(((5S,8S,10aR)-8-(((S)-5-amino-1-(benzhydrylamino)-1,5-dioxopentan-2-yl)carbamoyl)-3-(8-(2-(2,6-dioxopiperidin-3-yl)-1-oxoisoindolin-4-yl)oct-7-yno yl)-6-oxodecahydropyrrolo[1,2-a][1,5]diazocin-5-yl)carbamoyl)-1H-indole-5-carbonyl)phosphonic acid level in tumor tissue at 50 mg/kg, iv measured after 1 hrs by LC-MS/MS; format: ADME, organism-based; conditions: in vivo; summary of the method: as §1
[6] = Drug metabolism in complete cell culture medium assessed as (2-(((5S,8S,10aR)-8-(((S)-5-amino-1-(benzhydrylamino)-1,5-dioxopentan-2-yl)carbamoyl)-3-(8-(2-(2,6-dioxopiperidin-3-yl)-1-oxoisoindolin-4-yl)oct-7-ynoyl)-6-oxodecahydropyrrolo[1,2-a][1,5]diazocin-5-yl)carbamoyl)-1H-indole-5-carbonyl)phosphonic acid after 2 hrs
Summary of the method: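 Parent compound incubated in the cell culture medium used for the cellular assays, with or without cells, at 37 °C. Percentages of the hydrolysis product and the glutarimide ring-opened product measured at time points up to 96 h.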

[7] = Drug uptake in SCID mouse xenografted with human MOLM16 cells assessed as drug level in tumor tissue at 50 mg/kg, iv measured after 6 hrs by LC-MS/MS; format: ADME, organism-based; conditions: read-out: Drug uptake; summary of the method: as §1
[8] = Drug uptake in SCID mouse xenografted with human MOLM16 cells assessed as drug level in tumor tissue at 50 mg/kg, iv measured after 1 hrs by LC-MS/MS; format: ADME, organism-based; conditions: read-out: Drug uptake; summary of the method: as §1
[9] = target: Protein cereblon/Signal transducer and activator of transcription 1-alpha/beta (Homo sapiens) (UniProt P42224+Q96SW2); assay: Protac activity at CRBN/STAT1 in human SU-DHL-1 cells […] at 0.25 to 100 uM incubated for 4 hrs by Western blot analysis; format: cell-based; conditions: dose lower 0.25 µM
[10] = target: Protein cereblon/Signal transducer and activator of transcription 2 (Homo sapiens) (UniProt Q96SW2+P52630); assay: Protac activity at CRBN/STAT2 in human SU-DHL-1 cells […] at 0.25 to 100 uM incubated for 4 hrs by Western blot analysis; format: cell-based; conditions: dose lower 0.25 µM
Chain of Protein cereblon/Signal transducer and activator of transcription 2 (Homo sapiens) (P52630 whole entry, looked up): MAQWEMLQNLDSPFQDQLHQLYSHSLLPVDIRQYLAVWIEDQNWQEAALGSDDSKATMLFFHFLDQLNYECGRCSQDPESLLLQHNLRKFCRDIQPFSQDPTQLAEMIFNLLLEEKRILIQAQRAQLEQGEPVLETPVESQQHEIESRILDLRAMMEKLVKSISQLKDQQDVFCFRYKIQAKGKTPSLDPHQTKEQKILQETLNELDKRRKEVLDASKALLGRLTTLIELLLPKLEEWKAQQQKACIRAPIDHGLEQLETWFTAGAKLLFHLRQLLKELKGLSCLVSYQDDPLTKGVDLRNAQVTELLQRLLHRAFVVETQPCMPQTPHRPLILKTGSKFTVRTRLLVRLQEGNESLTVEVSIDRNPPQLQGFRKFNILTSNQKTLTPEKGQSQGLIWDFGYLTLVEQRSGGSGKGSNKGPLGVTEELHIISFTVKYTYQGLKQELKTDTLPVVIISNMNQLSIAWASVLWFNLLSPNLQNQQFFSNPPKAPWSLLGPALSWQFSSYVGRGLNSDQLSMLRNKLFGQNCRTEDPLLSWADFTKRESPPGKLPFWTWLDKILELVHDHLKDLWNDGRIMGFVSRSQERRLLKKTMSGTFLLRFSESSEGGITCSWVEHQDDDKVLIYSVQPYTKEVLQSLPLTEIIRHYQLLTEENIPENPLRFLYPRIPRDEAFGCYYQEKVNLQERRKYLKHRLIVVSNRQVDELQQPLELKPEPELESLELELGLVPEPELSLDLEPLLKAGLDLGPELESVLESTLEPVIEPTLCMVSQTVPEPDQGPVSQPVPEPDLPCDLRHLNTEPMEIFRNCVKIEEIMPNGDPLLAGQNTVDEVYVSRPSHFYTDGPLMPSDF
Chain of Protein cereblon/Signal transducer and activator of transcription 2 (Homo sapiens) (Q96SW2 whole entry, looked up): as the sequence (Q96SW2 whole entry) above

[11] = as §3, with “in plasma” for “in tumor tissue”, “after 24” for “after 1”; format: ADME, organism-based; conditions: in vivo; summary of the method: as §1
[12] = target: Protein cereblon/Signal transducer and activator of transcription 6 (Homo sapiens) (UniProt P42226+Q96SW2); assay: Protac activity at CRBN/STAT6 in human MOLM16 cells assessed as STAT6 degradation at 0.25 to 100 uM incubated for 4 hrs by Western blot analysis; format: cell-based; conditions: dose 0.25-100 µM; summary of the method: as §2
Chain of Protein cereblon/Signal transducer and activator of transcription 6 (Homo sapiens) (P42226 2-847 limits assumed): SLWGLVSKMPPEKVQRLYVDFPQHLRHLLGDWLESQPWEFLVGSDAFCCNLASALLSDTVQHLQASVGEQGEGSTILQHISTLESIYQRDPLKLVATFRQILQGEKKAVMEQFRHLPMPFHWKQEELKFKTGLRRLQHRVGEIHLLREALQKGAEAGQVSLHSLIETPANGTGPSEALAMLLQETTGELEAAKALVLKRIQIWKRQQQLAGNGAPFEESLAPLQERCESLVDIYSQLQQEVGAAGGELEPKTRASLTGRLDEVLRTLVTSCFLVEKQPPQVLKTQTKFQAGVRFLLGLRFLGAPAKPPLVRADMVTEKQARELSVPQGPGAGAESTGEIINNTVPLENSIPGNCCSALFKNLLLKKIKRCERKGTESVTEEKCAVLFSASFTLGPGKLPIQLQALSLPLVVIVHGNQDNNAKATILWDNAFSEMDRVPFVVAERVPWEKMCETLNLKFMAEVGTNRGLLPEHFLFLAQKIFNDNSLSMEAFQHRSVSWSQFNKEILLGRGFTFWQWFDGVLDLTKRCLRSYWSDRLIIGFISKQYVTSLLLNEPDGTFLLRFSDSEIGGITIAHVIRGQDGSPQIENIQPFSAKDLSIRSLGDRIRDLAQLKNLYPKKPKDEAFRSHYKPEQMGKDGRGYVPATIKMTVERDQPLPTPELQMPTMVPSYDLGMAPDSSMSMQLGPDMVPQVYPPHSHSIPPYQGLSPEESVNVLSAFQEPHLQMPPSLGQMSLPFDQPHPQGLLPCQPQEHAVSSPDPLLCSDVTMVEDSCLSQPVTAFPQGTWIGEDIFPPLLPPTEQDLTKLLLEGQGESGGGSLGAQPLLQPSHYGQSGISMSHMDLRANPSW
Chain of Protein cereblon/Signal transducer and activator of transcription 6 (Homo sapiens) (Q96SW2 whole entry partner): as the sequence (Q96SW2 whole entry) above

[13] = target: T2, Signal transducer and activator of transcription 4 (Homo sapiens) (UniProt Q14765); assay: Induction of STAT4 degradation in human SUP-M2 cells at 0.25 to 100 uM incubated for 14 hrs by Western blot analysis; format: cell-based; conditions: SUPM2, dose 0.25-100 µM
T2 sequence (whole entry): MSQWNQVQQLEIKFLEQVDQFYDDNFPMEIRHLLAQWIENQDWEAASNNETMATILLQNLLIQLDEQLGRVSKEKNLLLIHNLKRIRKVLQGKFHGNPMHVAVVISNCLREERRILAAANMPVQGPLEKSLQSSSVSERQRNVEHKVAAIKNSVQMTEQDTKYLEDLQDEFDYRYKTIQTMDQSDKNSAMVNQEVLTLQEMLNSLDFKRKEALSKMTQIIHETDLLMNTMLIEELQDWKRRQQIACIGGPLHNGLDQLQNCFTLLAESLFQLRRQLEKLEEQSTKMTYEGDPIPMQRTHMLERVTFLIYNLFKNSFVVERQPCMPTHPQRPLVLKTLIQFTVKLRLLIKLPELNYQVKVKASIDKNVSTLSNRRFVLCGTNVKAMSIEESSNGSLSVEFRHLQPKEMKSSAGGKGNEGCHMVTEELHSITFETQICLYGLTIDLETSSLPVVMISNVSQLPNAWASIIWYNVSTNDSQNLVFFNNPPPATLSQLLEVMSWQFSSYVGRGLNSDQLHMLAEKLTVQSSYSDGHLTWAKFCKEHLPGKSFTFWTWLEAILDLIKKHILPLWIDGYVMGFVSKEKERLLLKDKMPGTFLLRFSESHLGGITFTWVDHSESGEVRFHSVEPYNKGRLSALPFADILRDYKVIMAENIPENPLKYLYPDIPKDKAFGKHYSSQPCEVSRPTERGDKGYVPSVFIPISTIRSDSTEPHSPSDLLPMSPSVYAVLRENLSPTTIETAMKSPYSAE

[14] = target: Signal transducer and activator of transcription 2 (Homo sapiens, UniProt P52630); assay: Binding affinity to human recombinant STAT2 assessed as dissociation constant incubated for 15 mins by biolayer interferometry
Chain of Signal transducer and activator of transcription 2 (P52630 whole entry, the tested form may be a part): as the sequence (P52630 whole entry, looked up) above
Summary of the method: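 Biolayer interferometry with recombinant human STAT1, STAT2, STAT3, STAT4, STAT5A, STAT5B or STAT6 proteins containing their SH2 domain. Compound run in 2× serial dilutions from 200 nM. Kd taken from steady-state fitting of equilibrium responses against concentration using a 1:1 binding model.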

[15] = target: T3, Signal transducer and activator of transcription 3 (Homo sapiens, UniProt P40763); assay: Induction of STAT3 degradation in human MOLM-16 cells for 4 hrs by western blot analysis; format: cell-based; conditions: molm16; summary of the method: as §2
T3 sequence (P40763 whole entry): as the sequence (P40763 whole entry) above

[16] = target: T3, Signal transducer and activator of transcription 3; assay: Induction of STAT3 degradation in human SUP-M2 cells incubated for 4 hrs by western blot analysis; format: cell-based; summary of the method: as §2
[17] = target: T3, Signal transducer and activator of transcription 3; assay: Induction of STAT3 degradation in human MOLM-16 cells assessed as decrease in STAT3 level at 10 uM incubated for 4 hrs by proteomic analysis; format: cell-based; conditions: MOLM16
Summary of the method: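 MOLM-16 cells treated with 1 or 10 μM for 4 h. Protein levels measured by quantitative proteomics across more than 7000 proteins.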

NC(=O)CC[C@H](NC(=O)[C@@H]1CC[C@@H]2CCN(C(=O)CCCCCC#Cc3cccc4c3CN(C3CCC(=O)NC3=O)C4=O)C[C@H](NC(=O)c3cc4cc(C(F)(F)P(=O)(O)O)ccc4[nH]3)C(=O)N21)C(=O)NC(c1ccccc1)c1ccccc1 (stereo partly specified)
Drug metabolism [1]: 25% | concentration at 1 h [2]: 103 µg/mL | DC50 [3]: 380 nM | DC50 [4]: 2500 nM | Drug uptake [5]: 6350 ng/g | Drug metabolism [6]: 50% | concentration at 6 h [7]: 580 ng/g | concentration at 1 h [8]: 7720 ng/g | Activity [9]: inactive | Activity [10]: inactive | Drug uptake [11]: 305 ng/mL | Activity [12]: inactive

CC(=O)N1CC[C@H]2CC[C@@H](C(=O)N[C@@H](CCC(N)=O)C(=O)NC(c3ccccc3)c3ccccc3)N2C(=O)[C@@H](NC(=O)c2cc3cc(C(=O)P(=O)(O)O)ccc3[nH]2)C1
Activity [13]: inactive

NC(=O)CC[C@H](NC(=O)[C@@H]1CC[C@@H]2CCN(C(=O)CCCCCC#Cc3cccc4c3CN(C3CCC(=O)NC3=O)C4=O)C[C@H](NC(=O)c3cc4cc(C(=O)P(=O)(O)O)ccc4[nH]3)C(=O)N21)C(=O)NC(c1ccccc1)c1ccccc1 (stereo partly specified)
concentration at 1 h [2]: 85.5 µg/mL | Kd [14]: > 10 nM | DC50 [15]: 120 nM | concentration at 6 h [7]: 4780 ng/g | concentration at 1 h [8]: 16200 ng/g | DC50 [16]: 1200 nM | Activity [17]: Active

CC(=O)N1CC[C@H]2CC[C@@H](C(=O)N[C@@H](CCC(N)=O)C(=O)NC(c3ccccc3)c3ccccc3)N2C(=O)[C@@H](NC(=O)c2cc3cc(C(F)(F)P(=O)(O)O)ccc3[nH]2)C1
Activity [13]: inactive
